Shown are actives, neighbours in structure and some others; about 1.5% of the full set was active somewhere.
INS-1E GSIS act – GLuc luminescence reporter in INS-1E cells, primary screen for activators of glucose-dependent secretion of insulin; INS-1E GLuc reporter insulin secretion, 2-3 h; activation, % at 16.6 µM; 370,000 tested, 0.61% active;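 active means lowest replicate activation of at least 40%, so every replicate reaches that level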;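 further: 0% = median of neutral control wells and 100% = median of IBMX positive control wells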
SIRT5 inh – sirtuin-5 (human) deacylase inhibition. Purified SirT5, succinyl-peptide AMC, trypsin-coupled fluorescence. inhibition, % at 15 µM. 330,000 tested, 1.1% active. AID 652115; in the data active means inhibition above about 15%
PDI inh – blocks human protein disulfide isomerase activity; P07237; PDI insulin aggregation turbidity, A650, 90 min; inhibition, % at 10 µM; 350,000 tested, 0.052% active;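 active means mean inhibition across replicates of 30% or more, whatever share of single replicates reach that level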
ERp5 block – ERp5 (human) disulfide isomerase inhibition. inhibition, % at 9.99 µM. 350,000 tested, 0.05% active. ERp5 insulin aggregation, absorbance 650 nm, 90 min. AID 651711;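 active means mean replicate inhibition above about 25%, with every replicate also reaching it, limit read from the data, passing the limit was not always enough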
Target sequence (Q15084 whole entry, looked up): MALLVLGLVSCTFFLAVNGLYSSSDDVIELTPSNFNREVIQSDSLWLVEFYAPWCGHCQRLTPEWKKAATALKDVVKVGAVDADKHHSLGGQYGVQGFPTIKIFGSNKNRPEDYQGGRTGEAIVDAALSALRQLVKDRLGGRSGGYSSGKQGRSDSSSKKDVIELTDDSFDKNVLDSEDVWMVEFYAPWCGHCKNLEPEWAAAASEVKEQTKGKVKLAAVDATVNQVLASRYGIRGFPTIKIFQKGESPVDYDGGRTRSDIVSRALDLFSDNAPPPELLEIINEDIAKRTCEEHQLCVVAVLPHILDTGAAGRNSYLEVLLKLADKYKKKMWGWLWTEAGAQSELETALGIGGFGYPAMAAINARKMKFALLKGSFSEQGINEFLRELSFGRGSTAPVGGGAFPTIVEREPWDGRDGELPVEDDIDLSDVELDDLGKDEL
S100A4 inh HTS – inhibitors of human S100A4 binding to myosin IIA peptide. inhibition, % at 10.7 µM. 360,000 tested, 0.14% active. AID 652163. S100A4/TAMRA-MyoIIA peptide fluorescence polarization;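 active means mean inhibition of at least 70% across replicates, with every replicate also reaching that level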
Target sequence (P26447 whole entry, looked up): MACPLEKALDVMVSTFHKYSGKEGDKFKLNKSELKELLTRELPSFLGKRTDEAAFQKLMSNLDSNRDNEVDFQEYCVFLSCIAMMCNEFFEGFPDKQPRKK
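Test system – S100A4 monomer (human) · Compound – single-point compound testing · Schedule – 5 min incubation before reading · Probe or stimulus – TAMRA-labelled myosin IIA heavy-chain peptide probe, 5 nM · Benchmarks – neutral control DMSO, positive control TFP · Medium – Calcium-containing HEPES buffer, pH 7.2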
An asterisk follows results filed as active; ! = not confirmed by another sample.

What do the screens show for `Cc1cn(CC(=O)NCCCN2CCCC2=O)c(=O)[nH]c1=O`?
INS-1E GSIS act: 2; SIRT5 inh: -1; PDI inh: -5; ERp5 block: 0; S100A4 inh HTS: 2

What do the screens show for `C[C@H]1CN([C@@H](C)CO)C(=O)c2cc(C#Cc3cccc(F)c3)cnc2O[C@@H]1CN(C)CC1CCCC1`?
SIRT5 inh: 23*; ERp5 block: -4; S100A4 inh HTS: -1

How did CC=Cc1ccc2n(c1=O)C[C@H]1[C@H](CO)[C@@H](C(=O)NCC)[C@@H]2N1CCC(F)(F)F (mixture of isomers) do in these assays?
INS-1E GSIS act: 20; SIRT5 inh: -18; ERp5 block: 2; S100A4 inh HTS: 4

Results for COC(=O)C1=C(C)NC(=S)NC1c1cccc(OC)c1 (stereo not drawn) ?
INS-1E GSIS act: 44*; SIRT5 inh: 2; ERp5 block: -6; S100A4 inh HTS: -6

How did COc1ccc(-n2c3c(c(=O)[nH]c2=O)C(NS(=O)(=O)c2ccc(Cl)cc2)(C(F)(F)F)C(=O)N3)cc1 (stereo not drawn) do in these assays?
INS-1E GSIS act: 55*; SIRT5 inh: -2; PDI inh: -3; ERp5 block: -1; S100A4 inh HTS: -2

How did CCOc1ccc(-c2nnn(CC(=O)Nc3ccccc3OC)n2)cc1OCC do in these assays?
INS-1E GSIS act: 68*; PDI inh: 2

How did COCC#Cc1ccc([C@H]2[C@@H](CO)N3CCCCN(C(=O)Nc4cc(F)ccc4F)C[C@@H]23)cc1 do in these assays?
INS-1E GSIS act: -3; SIRT5 inh: 5; ERp5 block: 5; S100A4 inh HTS: -9

What do the screens show for `CCOc1ncccc1C(=O)Nc1ccccc1F`?
INS-1E GSIS act: 77*; SIRT5 inh: 0; PDI inh: 13; ERp5 block: 1; S100A4 inh HTS: 3

What do the screens show for `C[C@@H]1CN([C@H](C)CO)C(=O)c2cc(C#CC(C)(C)O)cnc2O[C@H]1CN(C)C(=O)C1CCCCC1`?
INS-1E GSIS act: -5

Results for C[C@H]1CN([C@@H](C)CO)S(=O)(=O)c2ccc(C3=CCCCC3)cc2O[C@H]1CN(C)C(=O)C1CC1 ?
INS-1E GSIS act: -6; SIRT5 inh: 4; ERp5 block: 16; S100A4 inh HTS: 10

How did C[C@H]1CN([C@@H](C)CO)C(=O)c2cccc(NS(=O)(=O)c3cn(C)cn3)c2O[C@@H]1CN(C)C(=O)Nc1ccc(C(F)(F)F)cc1 do in these assays?
INS-1E GSIS act: -13; SIRT5 inh: 3; ERp5 block: -1; S100A4 inh HTS: -2

What do the screens show for `O=C(C[C@@H]1CC[C@H]2[C@@H](COC[C@@H](O)CN2C(=O)c2ccc(F)cc2)O1)NCCCN1CCOCC1`?
INS-1E GSIS act: 3; SIRT5 inh: 2; ERp5 block: 0; S100A4 inh HTS: -1

How did CN(C)CCN1CCN(C2CN(Cc3cn(Cc4cccc(Cl)c4)nn3)S(=O)(=O)C2)CC1 (stereo not drawn) do in these assays?
INS-1E GSIS act: -3; SIRT5 inh: 19*; ERp5 block: -2; S100A4 inh HTS: 61

What do the screens show for `Fc1ccc(-c2nc3ccc(Cl)cn3c2Cc2ccsc2)cc1`?
INS-1E GSIS act: 1; SIRT5 inh: 28*; ERp5 block: 4; S100A4 inh HTS: 38

What do the screens show for `CCCc1nn2c(=O)cc(CSCC(=O)Nc3ccc(C)cc3)nc2s1`?
INS-1E GSIS act: 19; SIRT5 inh: 36*; PDI inh: 8; ERp5 block: 3; S100A4 inh HTS: -5

How did Fc1ccc(-n2c(Cc3cccs3)n[nH]c2=S)cc1Cl do in these assays?
INS-1E GSIS act: 57; SIRT5 inh: -6; PDI inh: -8; ERp5 block: -1; S100A4 inh HTS: -7

What do the screens show for `CS(=O)(=O)c1nc(S(=O)(=O)c2ccc(Cl)cc2)c(N2CCCCC2)s1`?
INS-1E GSIS act: 12; SIRT5 inh: -1; PDI inh: 6; ERp5 block: 5; S100A4 inh HTS: 3

Results for O=C1C(=Cc2cn(-c3ccccc3)nc2-c2ccc(OCc3ccccc3)cc2)SC(=S)N1CCS(=O)(=O)O ?
INS-1E GSIS act: -16; SIRT5 inh: 1; PDI inh: 16; ERp5 block: -2; S100A4 inh HTS: 2

How did CC(C)CC#Cc1ccc2c(c1)O[C@H](CN(C)C(=O)c1ccccc1)[C@H](C)CN([C@H](C)CO)S2(=O)=O do in these assays?
INS-1E GSIS act: -35; SIRT5 inh: 15*; ERp5 block: 5; S100A4 inh HTS: 9

Results for Cc1ccc(S(=O)(=O)Nc2ccc3c(c2)CC(=O)N([C@@H](C)CO)C[C@H](C)[C@@H](CN(C)Cc2ccc(-c4ccccc4)cc2)O3)cc1 ?
INS-1E GSIS act: 11; SIRT5 inh: 19*; ERp5 block: -2; S100A4 inh HTS: 11

Results for C[C@H](CO)N1C[C@H](C)[C@H](CN(C)S(=O)(=O)c2ccc(F)cc2)Oc2c(NS(=O)(=O)c3ccc(Cl)cc3)cccc2C1=O ?
INS-1E GSIS act: -11

How did COc1ccc(S(=O)(=O)N(C)C[C@@H]2OCCCC[C@H](C)Oc3ccc(NC(=O)Nc4ccc(F)cc4)cc3C(=O)N([C@H](C)CO)C[C@@H]2C)cc1 do in these assays?
INS-1E GSIS act: -14; SIRT5 inh: 15; ERp5 block: 0; S100A4 inh HTS: -16

How did CCCCCCn1c(N(CC)CC)nc2c1c(=O)[nH]c(=O)n2C do in these assays?
INS-1E GSIS act: 62*; PDI inh: -4

How did CCCCn1c(O)c(/C=C2\C=Nc3ccccc32)c(=O)[nH]c1=O do in these assays?
SIRT5 inh: 0; PDI inh: -7; ERp5 block: 1; S100A4 inh HTS: 81*

How did COCCNC(=O)[C@H]1[C@H](CO)[C@H]2Cn3c(ccc(-c4ccc(OC)cc4)c3=O)[C@@H]1N2C(=O)NC(C)C do in these assays?
INS-1E GSIS act: 5; SIRT5 inh: -84; ERp5 block: 6; S100A4 inh HTS: 9

What do the screens show for `N#C[C@H]1[C@H](c2ccccc2C2=CCCCC2)[C@H](CO)N1C(=O)C1CCOCC1`?
INS-1E GSIS act: -3; SIRT5 inh: 17*; ERp5 block: 1; S100A4 inh HTS: -9

How did O=C(NCCc1ccccc1)c1cc(-c2ccc3c(c2)OCO3)on1 do in these assays?
INS-1E GSIS act: 44*; PDI inh: 9

What do the screens show for `Cc1[nH]nc(SCC(=O)NCCc2ccccc2)c1[N+](=O)[O-]`?
INS-1E GSIS act: -4; SIRT5 inh: 0; PDI inh: 11; ERp5 block: 1; S100A4 inh HTS: 1

Results for CCN(CC)C(=O)n1c(Cc2ccccc2)nc2ccccc21 ?
INS-1E GSIS act: 48*; SIRT5 inh: -1; PDI inh: -4; ERp5 block: -6; S100A4 inh HTS: 2

Results for C[C@@H]1CCCCO[C@@H](CN(C)S(=O)(=O)c2cn(C)cn2)[C@H](C)CN([C@@H](C)CO)C(=O)c2cc(NC(=O)NC3CCCCC3)ccc2O1 ?
INS-1E GSIS act: 8; SIRT5 inh: -4; ERp5 block: 5; S100A4 inh HTS: 8

How did COc1ccc(C(=O)/C(C#N)=N/Nc2ccccc2[N+](=O)[O-])cc1 do in these assays?
INS-1E GSIS act: 62*; SIRT5 inh: -3; PDI inh: -2; ERp5 block: -2; S100A4 inh HTS: 5
